Source: ChEMBL document CHEMBL4257525, “Synthesis and biological evaluation of new 3-amino-2-azetidinone derivatives as anti-colorectal cancer agents” (Medchemcomm, 2018)
pIC50: −log10 of the molar value.

System: not listed separately
Experiment: Inhibition of porcine brain tubulin polymerization measured for 15 mins by spectrophotometric method
Design: species or system Sus scrofa
Conditions: not given
Outline: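 Lyophilized purified tubulin resuspended at 2.5 mg mL-1 in assembly buffer (80 mM PIPES pH 6.9, 1 mM MgCl2, 2 mM EGTA, 10% glycerol), mixed with 1 mM GTP and varying compound concentrations; 0.2% v/v DMSO vehicle control. Assembly read at 340 nm, 37 °C. IC50 = concentration inhibiting polymerization by 50%, from four-parameter logistic fit.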

pIC50 | SMILES
5.30 | COc1ccc([C@H]2[C@H](NC(C)=O)C(=O)N2c2cc(OC)c(OC)c(OC)c2)cc1O (relative stereo)

System: SW48
Experiment: Antiproliferative activity against human SW48 cells after 72 hrs by MTT assay
Format: functional, cell-based
Conditions: SW48, 72 h
Outline: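 SW48 colorectal adenocarcinoma cells grown in RPMI-1640 with 10% FBS, 2 mM L-glutamine and penicillin/streptomycin at 37 °C, 5% CO2. 8000 cells per well exposed to a range of compound concentrations (in DMSO) for 72 h. MTT then added for 2 h at 37 °C, formazan solubilized, absorbance read at 570 nm. Triplicates in three independent experiments. IC50 from a four-parameter logistic fit against 0.1% DMSO controls.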

pIC50 | SMILES
6.96 | COc1ccc(C(=O)N[C@@H]2C(=O)N(c3cc(OC)c(OC)c(OC)c3)[C@H]2c2ccc(OC)c(O)c2)cc1 (relative stereo)
7.85 | COc1ccc([C@H]2[C@H](NC(C)=O)C(=O)N2c2cc(OC)c(OC)c(OC)c2)cc1O (relative stereo)
6.25 | COc1ccc([C@H]2[C@H](NC(=O)c3cc(OC)c(OC)c(OC)c3)C(=O)N2c2cc(OC)c(OC)c(OC)c2)cc1O (relative stereo)
6.42 | COc1ccc([C@H]2[C@H](NC(=O)c3ccc(F)cc3)C(=O)N2c2cc(OC)c(OC)c(OC)c2)cc1O (relative stereo)

More lines, now with the values behind:

SMILES | pIC50
COc1ccc([C@H]2[C@H](NC(=O)c3ccc(Cl)cc3)C(=O)N2c2cc(OC)c(OC)c(OC)c2)cc1O | 6.57
COc1ccc([C@H]2[C@H](NC(=O)[C@H](C)N)C(=O)N2c2cc(OC)c(OC)c(OC)c2)cc1O (relative stereo) | 7.04
COc1ccc([C@H]2[C@H](NC(=O)C3CCCCC3)C(=O)N2c2cc(OC)c(OC)c(OC)c2)cc1O (relative stereo) | 6.61
COc1ccc([C@H]2[C@H](NC(=O)Cc3c[nH]c4ccccc34)C(=O)N2c2cc(OC)c(OC)c(OC)c2)cc1O (relative stereo) | 7.31
COc1ccc([C@H]2[C@H](NC(=O)c3ccc4ccccc4c3)C(=O)N2c2cc(OC)c(OC)c(OC)c2)cc1O (relative stereo) | 6.66
COc1ccc([C@H]2[C@H](NC(=O)c3ccco3)C(=O)N2c2cc(OC)c(OC)c(OC)c2)cc1O (relative stereo) | 7.73
